Assay results published in ChEMBL document CHEMBL1152649, “Synthesis, cytotoxicity and human telomerase inhibition activities of a series of 1,2-heteroannelated anthraquinones and anthra[1,2-d]imidazole-6,11-dione homologues” (2009).

What was measured:
Type in all cases: functional
[1] = system: HCC 2998; experiment: Growth inhibition of human HCC2998 cells
Summary of the method: (§1)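 NCI 60 cancer cell line screen run per the Developmental Therapeutics Program protocol. Dose–response curves were plotted against log10 drug concentration for each cell line within its subpanel, and mean graph midpoint values were calculated.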

[2] = system: IGROV-1; experiment: Growth inhibition of human IGROV1 cells; summary of the method: as §1
[3] = system: M14; experiment: Growth inhibition of human M14 cells; summary of the method: as §1
[4] = system: NCI-H322M; experiment: Growth inhibition of human NCI-H322M cells; summary of the method: as §1
[5] = system: SK-OV-3; experiment: Growth inhibition of human SKOV3 cells
Summary of the method: (§2)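 Assayed in the NCI 60 human cancer cell line panel under the Developmental Therapeutics Program protocol. For each line, dose–response curves were plotted against log10 drug concentration. In the one-dose screen at 10^-5 M, growth was given as percent of untreated control cells, and mean graph midpoint values were averaged.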

[6] = system: MDA-MB-468; experiment: Growth inhibition of human MDA-MB-468 cells; summary of the method: as §1
[7] = system: MDA-MB-231; experiment: Growth inhibition of human MDA-MB-231 cells; summary of the method: as §1
[8] = system: CCRF-CEM; experiment: Growth inhibition of human CCRF-CEM cells; summary of the method: as §1
[9] = system: MDA-MB-435; experiment: Growth inhibition of human MDA-MB-435 cells; summary of the method: as §1
[10] = system: RXF 393; experiment: Growth inhibition of human RXF393 cells; summary of the method: as §2
[11] = system: UACC-62; experiment: Growth inhibition of human UACC62 cells; summary of the method: as §2
[12] = system: OVCAR-4; experiment: Growth inhibition of human OVCAR4 cells; summary of the method: as §1
[13] = system: UO-31; experiment: Growth inhibition of human UO31 cells; summary of the method: as §2
[14] = system: CAKI-1; experiment: Growth inhibition of human Caki1 cells; summary of the method: as §1
[15] = system: SNB-19; experiment: Growth inhibition of human SNB19 cells; summary of the method: as §2
[16] = system: NCI-H522; experiment: Growth inhibition of human NCI-H522 cells; summary of the method: as §1
[17] = system: SN12C; experiment: Growth inhibition of human SN12C cells; summary of the method: as §2
[18] = system: HT-29; experiment: Growth inhibition of human HT-29 cells; summary of the method: as §1
[19] = Growth inhibition of human […] cells; summary of the method: as §2
[20] = system: 786-0; experiment: Growth inhibition of human 786-0 cells; summary of the method: as §1
[21] = system: DU-145; experiment: Growth inhibition of human DU145 cells; summary of the method: as §1
[22] = system: NCI/ADR-RES; experiment: Growth inhibition of human NCI/ADR-RES cells; summary of the method: as §1
[23] = system: SK-MEL-28; experiment: Growth inhibition of human SK-MEL-28 cells; summary of the method: as §2
[24] = system: SW-620; experiment: Growth inhibition of human SW620 cells; summary of the method: as §2
[25] = system: HL-60(TB); experiment: Growth inhibition of human HL-60(TB) cells
Summary of the method: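 NCI 60-cell-line panel run under the Developmental Therapeutics Program protocol. Dose-response curves are plotted against log10 drug concentration for each cell line within its subpanel, and GI50 is read from these curves.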

[26] = system: SR; experiment: Growth inhibition of human SR cells; summary of the method: as §2
[27] = system: HCT-116; experiment: Growth inhibition of human HCT116 cells; summary of the method: as §1
[28] = Growth inhibition of human Hs 578T cells; summary of the method: as §1
[29] = system: SF-295; experiment: Growth inhibition of human SF295 cells; summary of the method: as §2
[30] = system: NCI-H23; experiment: Growth inhibition of human NCI-H23 cells; summary of the method: as §1
[31] = system: Malme-3M; experiment: Growth inhibition of human MALME-3M cells; summary of the method: as §1
[32] = system: EKVX; experiment: Growth inhibition of human EKVX cells; summary of the method: as §1
[33] = system: NCI-H460; experiment: Growth inhibition of human NCI-H460 cells; summary of the method: as §1
[34] = system: COLO 205; experiment: Growth inhibition of human COLO205 cells; summary of the method: as §1
[35] = read-out: LC50 (the source's name)

Structure (SMILES): CCc1nc2ccc3c(c2[nH]1)C(=O)c1ccccc1C3=O
- GI50 [1]: 18.8 µM
- TGI [1]: > 100 µM
- CC50 [1, 35]: > 100 µM
- GI50 [2]: 1.54 µM
- TGI [2]: 14.8 µM
- CC50 [2, 35]: > 100 µM
- GI50 [3]: 7.42 µM
- TGI [3]: > 100 µM
- CC50 [3, 35]: > 100 µM
- GI50 [4]: 4.87 µM
- TGI [4]: > 100 µM
- CC50 [4, 35]: > 100 µM
- GI50 [5]: 2.59 µM
- TGI [5]: > 100 µM
- CC50 [5, 35]: > 100 µM
- GI50 [6]: 8.29 µM
- TGI [6]: > 100 µM
- CC50 [6, 35]: > 100 µM
- GI50 [7]: 8.86 µM
- TGI [7]: > 100 µM
- GI50 [8]: 16.5 µM
- TGI [8]: > 100 µM
- CC50 [8, 35]: > 100 µM
- GI50 [9]: 30.3 µM
- TGI [9]: > 100 µM
- CC50 [9, 35]: > 100 µM
- GI50 [10]: 6.95 µM
- TGI [10]: > 100 µM
- CC50 [10, 35]: > 100 µM
- GI50 [11]: 8.09 µM
- TGI [11]: > 100 µM
- CC50 [11, 35]: > 100 µM
- GI50 [12]: 25.7 µM
- TGI [12]: > 100 µM
- CC50 [12, 35]: > 100 µM
- GI50 [13]: 1.33 µM
- TGI [13]: > 100 µM
- CC50 [13, 35]: > 100 µM
- GI50 [14]: 1.17 µM
- TGI [14]: > 100 µM
- CC50 [14, 35]: > 100 µM
- GI50 [15]: 18.1 µM
- TGI [15]: > 100 µM
- CC50 [15, 35]: > 100 µM
- GI50 [16]: 28.3 µM
- TGI [16]: > 100 µM
- CC50 [16, 35]: > 100 µM
- GI50 [17]: 13.6 µM
- TGI [17]: > 100 µM
- CC50 [17, 35]: > 100 µM
- GI50 [18]: 16.1 µM
- TGI [18]: > 100 µM
- CC50 [18, 35]: > 100 µM
- GI50 [19]: 4.16 µM
- TGI [19]: > 100 µM
- CC50 [19, 35]: > 100 µM
- GI50 [20]: 43.6 µM
- TGI [20]: > 100 µM
- CC50 [20, 35]: > 100 µM
- GI50 [21]: 9.43 µM
- TGI [21]: > 100 µM
- CC50 [21, 35]: > 100 µM
- GI50 [22]: 18.9 µM
- TGI [22]: > 100 µM
- CC50 [22, 35]: > 100 µM
- GI50 [23]: > 100 µM
- TGI [23]: > 100 µM
- CC50 [23, 35]: > 100 µM
- GI50 [24]: 19.8 µM
- TGI [24]: > 100 µM
- CC50 [24, 35]: > 100 µM
- GI50 [25]: 2.72 µM
- TGI [25]: 64.1 µM
- CC50 [25, 35]: > 100 µM
- GI50 [26]: 6.71 µM
- TGI [26]: > 100 µM
- CC50 [26, 35]: > 100 µM
- GI50 [27]: 5.9 µM
- TGI [27]: > 100 µM
- CC50 [27, 35]: > 100 µM
- GI50 [28]: > 100 µM
- TGI [28]: > 100 µM
- GI50 [29]: 4.15 µM
- TGI [29]: > 100 µM
- CC50 [29, 35]: > 100 µM
- GI50 [30]: 12.1 µM
- TGI [30]: > 100 µM
- CC50 [30, 35]: > 100 µM
- GI50 [31]: 8.55 µM
- TGI [31]: > 100 µM
- CC50 [31, 35]: > 100 µM
- GI50 [32]: 4.6 µM
- TGI [32]: > 100 µM
- CC50 [32, 35]: > 100 µM
- GI50 [33]: 5.27 µM
- TGI [33]: > 100 µM
- CC50 [33, 35]: > 100 µM
- GI50 [34]: 8.95 µM
- TGI [34]: > 100 µM
- CC50 [34, 35]: > 100 µM
